Measured values taken from PubChem BioAssay AID504449 (Broad Institute, 2011).
Records with an inconclusive call do not appear. Activity calls are given as the source filed them.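 The calls were made as follows: active = compounds lowering viability signal with fitted half-maximal potency within ten times the top dose, in every repeat run; inconclusive = repeat runs disagree, or weak flat or poorly fitted curves; inactive = every run inactive, including flat or rising signals.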

System: HMLE_shECad breast CSC viability, CellTiter-Glo, 72 h
Test: viability loss in HMLE_shECad cells, dose response, cell-based, CellTiter-Glo luminescence, powder samples, set 4 (AID 504449)
Settings: not given
Outline: (§1)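 assay system = HMLE_shECad cells, E-cadherin knockdown, EMT-induced breast cancer stem cell model | medium = serum-free CSC medium | compound = 100 nL pinned compound | times = ≥4 h cell settling at 37 °C, ~70-74 h compound exposure | technique = CellTiter-Glo luminescence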

| SMILES | AC50 |
| --- | --- |
| Cc1cccc(OCC(=O)N/N=C/c2ccc[nH]2)c1C | 24.6 µM |
| Cc1csc(NC(=O)c2ccc(COc3cccc(Cl)c3)o2)n1 | 0.572 µM |
| Cc1csc(NC(=O)c2ccc(COc3cccc(F)c3)o2)n1 | 10.1 µM |
| O=C(N/N=C/c1ccc[nH]1)C1CC1c1ccccc1 (stereo not given) | 12.9 µM |
| O=C(COc1ccc(Cl)cc1Br)N/N=C/c1ccc[nH]1 | 3.16 µM |
| Cc1csc(NC(=O)c2ccc(COc3ccc(C#N)cc3)o2)n1 | 11.5 µM |
| Cc1csc(NC(=O)c2ccc(COc3ccc(Cl)cc3)o2)n1 | 2.82 µM |
| Cc1csc(NC(=O)c2ccc(COc3cccc(C(F)(F)F)c3)o2)n1 | 1.57 µM |
| CC(C)(C)c1ccc(C2CC2C(=O)N/N=C/c2ccc[nH]2)cc1 (stereo not given) | 0.787 µM |
| Cc1ccc(/C=C/C(=O)NC2=NCCS2)cc1 | 16 µM |
| CC(C)c1ccc(/C=C/C(=O)Nc2nncs2)cc1 | 13.6 µM |
| O=C(COc1ccc2ccccc2c1Br)N/N=C/c1ccc[nH]1 | 1.11 µM |
| CC(C)c1ccc(/C=C/C(=O)N(C)Cc2ccccc2)cc1 | 19.2 µM |
| Cc1csc(NC(=O)c2ccc(COc3cccc(C#N)c3)o2)n1 | 2.07 µM |
| Cc1csc(NC(=O)c2ccc(COc3ccccc3Cl)o2)n1 | 0.045 µM |
| Cc1csc(NC(=O)c2ccc(COc3ccccc3C(F)(F)F)o2)n1 | 0.065 µM |
| O=C(/C=C/c1cccc(Cl)c1)NC1=NCCS1 | 15 µM |
| COc1cccc(OCc2ccc(C(=O)Nc3nc(C)cs3)o2)c1 | 0.081 µM |

| SMILES | AC50 |
| --- | --- |
| O=C(COc1ccc(Br)cc1)N/N=C/c1ccc[nH]1 | 15.3 µM |
| Cc1csc(NC(=O)c2ccc(COc3ccccc3OC(F)(F)F)o2)n1 | 0.24 µM |
| Cc1csc(NC(=O)c2ccc(COc3cccc(OC(F)(F)F)c3)o2)n1 | 0.439 µM |
| Cc1csc(NC(=O)c2ccc(COc3ccccc3F)o2)n1 | 0.019 µM |
| Cc1ccc(C)c(OCC(=O)N/N=C/c2ccc[nH]2)c1 | 9.05 µM |
| Cc1csc(NC(=O)c2ccc(COc3ccc(C(F)(F)F)cc3)o2)n1 | 2.01 µM |
| CC(C)c1ccc(/C=C/C(=O)Nc2ccccn2)cc1 | 25.5 µM |
| CC(C)c1ccc(/C=C/C(=O)Nc2nccn2C)cc1 | 4.65 µM |
| COc1ccccc1OCc1ccc(C(=O)Nc2nc(C)cs2)o1 | 1.63 µM |
| O=C(CSc1cc(Cl)ccc1Cl)N/N=C/c1ccc[nH]1 | 2.27 µM |
| Cc1csc(NC(=O)c2ccc(COc3ccccc3C#N)o2)n1 | 0.917 µM |
| Cc1csc(NC(=O)c2ccc(COc3ccc(OC(F)(F)F)cc3)o2)n1 | 3.16 µM |
| COc1ccc(OCc2ccc(C(=O)Nc3nc(C)cs3)o2)cc1 | 29.4 µM |
| CC[C@@H](C(=O)O)C1CC[C@H](C)C([C@@H](C)[C@H](O)[C@H](C)C(=O)[C@H](CC)C2O[C@]3(C=C[C@@H](O)[C@]4(CC[C@@](C)(C5CC[C@](O)(CC)[C@H](C)O5)O4)O3)[C@H](C)C[C@@H]2C)O1 (stereo not given in full) | 0.01 µM |
| Cc1csc(NC(=O)c2ccc(COc3ccc(F)cc3)o2)n1 | 5.65 µM |
| O=C(N/N=C/c1ccc[nH]1)C1COc2cc3ccccc3cc2O1 (stereo not given) | 4.2 µM |
| CC(C)c1ccc(/C=C/C(=O)Nc2nccs2)cc1 | 3.54 µM |
| O=C(Nc1nc2cccc(Cl)c2s1)c1ccc(COc2ccccc2)o1 | 4.49 µM |

System: not listed separately
Test: as above
Settings: HMLE_shECad breast CSC viability, CellTiter-Glo, 72 h; at 30 µM (top of the series)
Outline: as §1

| SMILES | activity change, negative = inhibition |
| --- | --- |
| C(=C\c1ccccc1)/CNC1=NCCS1 | 10.6% (inactive) |
| CC(C)c1ccc(/C=C/C(=O)N2CCOCC2)cc1 | 17.8% (inactive) |
| O=C(Nc1ccccn1)c1ccc(COc2ccccc2)o1 | -28.5% (inactive) |
| O=C(/C=C/c1ccc(C(F)(F)F)cc1)NC1=NCCS1 | -1.72% (inactive) |
| Cc1cc(C)c(/C=N/NC(=O)COc2c(Cl)cc(Cl)cc2Cl)[nH]1 | -14.5% (inactive) |
| O=C(c1ccc(COc2ccccc2)o1)N1CCOCC1 | 2% (inactive) |
| Cn1ccnc1NC(=O)c1ccc(COc2ccccc2)o1 | -15.5% (inactive) |
| O=C(COc1ccc(Cl)cc1Cl)N/N=C/c1ccn[nH]1 | 1.84% (inactive) |
| COc1ccccc1OCC(=O)N/N=C/c1ccc[nH]1 | 9.18% (inactive) |
| O=C(NC1=NCCS1)/C(F)=C/c1ccccc1 | 10.8% (inactive) |
| Cc1csc(NC(=O)c2ccc(CO)o2)n1 | -1.83% (inactive) |
| O=S(=O)(/C=C/c1ccccc1)NC1=NCCS1 | 14.4% (inactive) |
| O=C(Nc1nccs1)c1ccc(COc2ccccc2)o1 | 6.69% (inactive) |
| Cc1ccc2cc(C(=O)NC3=NCCS3)n(C)c2c1 | -17.3% (inactive) |
| O=C(N/N=C/c1ccn[nH]1)c1cc2ccccc2o1 | 26.2% (inactive) |
| C/C(=C\c1ccccc1)C(=O)NC1=NCCS1 | 8.28% (inactive) |
| CC(C)c1ccc(/C=C/C(=O)NCc2ccccc2)cc1 | -6.44% (inactive) |
| COc1cccc(/C=C/C(=O)NC2=NCCS2)c1 | -21% (inactive) |
| O=C(COc1c(Cl)cc(Cl)cc1Cl)N/N=C/c1ccn[nH]1 | 6.67% (inactive) |
